# From PubChem BioAssay
# JNK3 blocker – JNK3 (human) kinase inhibition. inhibition, % at 8 µM. hit rate 0.61% among 60,000. purified JNK3 kinase activity, HTS. P53779. AID 746; in the data active = inhibition above about 17%;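 note: 0% = DMSO and 100% = reference inhibitor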
# Ec RNAP inh – blocks E. coli RNA polymerase transcription; hit rate 0.2% among 62,000; P0A8V2; fluorescence transcription assay; inhibition, %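 (tested at 10 µM)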; AID 559; in the data active = inhibition above about 20%;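 note: 0% = enzyme without compound and 100% = no enzyme blank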
# SF1 activator – activators of human nuclear receptor SF-1 | hit rate 1.9% among 65,000 | activation, % at 10 µM | Q13285 | CHO-K1 Gal4-SF-1 LBD luciferase reporter; % increase over DMSO SF-1-specific signal;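 active = activation above the mean activation of all tested compounds plus 3 SD, cut at about 50% in these data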
# Target sequence (Q13285 whole entry, looked up, the tested form may be a part): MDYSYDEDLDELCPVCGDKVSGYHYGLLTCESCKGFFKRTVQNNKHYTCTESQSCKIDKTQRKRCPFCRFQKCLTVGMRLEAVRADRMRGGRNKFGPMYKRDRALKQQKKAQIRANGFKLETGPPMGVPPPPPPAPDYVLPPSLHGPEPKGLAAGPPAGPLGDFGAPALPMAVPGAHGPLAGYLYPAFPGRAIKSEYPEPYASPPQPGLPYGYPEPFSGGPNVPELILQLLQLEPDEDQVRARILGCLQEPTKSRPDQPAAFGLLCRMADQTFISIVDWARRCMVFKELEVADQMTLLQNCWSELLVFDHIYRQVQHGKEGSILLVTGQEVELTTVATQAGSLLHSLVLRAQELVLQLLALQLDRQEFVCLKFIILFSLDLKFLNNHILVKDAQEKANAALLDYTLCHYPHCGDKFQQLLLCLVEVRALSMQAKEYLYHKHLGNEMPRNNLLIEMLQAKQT
#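 Assay system: CHO-K1 cells co-transfected with Gal4 DBD–human SF-1 LBD, 5xGal4 luciferase reporter / Input: 4,000 cells per well / Incubation: 20 h compound exposure at 37 °C after 1 h cell settling / Detection: SteadyLite luciferase luminescence / Control set: DMSO negative control and −SF1 background wells / Replication: one test per compound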
# BAP1 block – blocks human BAP1 ubiquitin-AMC hydrolysis; Q92560; recombinant BAP1, Ub-AMC hydrolysis fluorescence kinetic; active compounds read low; activity remaining (% of control), % at 20 µM; hit rate 0.48% among 72,000;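 active = activity remaining at or below 50% of control, provided the compound also passes the data quality filters; inactive = the rest, including low values that fail the filters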;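 note: 100% = DMSO wells rate and 0% = substrate alone blank rate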
# RORA act – activators of human nuclear receptor RORA; P35398; CHO-K1 Gal4-RORA LBD luciferase reporter, luminescence; percent increase over mock-subtracted basal signal; activation, % at 10 µM; hit rate 1.5% among 65,000;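 active = activation above the mean of all tested compounds plus 3 SD, cut at about 49% in these data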;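 note: 0% = DMSO-treated RORA cells and 100% = added signal equal to DMSO minus mock-transfected cells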
# BAP1 inh conf – BAP1 (human) enzyme inhibition, confirmed | AID 753 | purified BAP1, Ub-ethyl ester hydrolysis, HPLC; active compounds read low | shares compounds with BAP1 block | hit rate 8% among 310 | % of control activity, % at 20 µM;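 active = percent of control activity at or below 60%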
# Starred values were filed as active, the others as inactive; / = no result given. In the library only some 3.2% were active in any assay of this set; here they are far more common.
SMILES,JNK3 blocker,Ec RNAP inh,SF1 activator,BAP1 block,RORA act,BAP1 inh conf
CCOC(=O)c1sc2nc(NC(=O)COc3ccccc3)sc2c1C,4,-3,16,28*,6,78
CC1CCC/C(=C\Nc2ccc(O)cc2)C1=O (stereo not drawn),-10,4,1,50*,-7,91
Cc1ccc2cc3c(NC(=O)c4ccco4)nn(CC(C)C)c3nc2c1,-4,-4,13,43*,0,109
CN(C)S(=O)(=O)c1ccc(-c2nc3ccccc3s2)cc1,/,/,/,81,/,/
CCCn1c2c(c(O)c(C(=O)Nc3ccccc3)c1=O)CCCC2,-4,4,-19,46*,-26,81
CN(CC(=O)N1CCN(c2ccc(F)cc2)CC1)S(=O)(=O)c1ccc(F)cc1,-8,4,28,31*,-11,137
O=C(NCC1CCCO1)C1CCN(S(=O)(=O)c2cccnc2)CC1 (stereo not drawn),/,-1,-11,105,-11,/
Cc1noc(C)c1COC(=O)CCc1ccc(S(=O)(=O)N2CCCCC2)cc1,0,1,11,95,0,/
COc1ccc(NC(=O)c2ccco2)c(OC)c1,1,9,48,102,30,/
O=S(=O)(Nc1ccc2nc(-c3ccc(Br)o3)[nH]c2c1)c1ccccc1,-8,/,8,101,7,/
CCCSC1=N/C(=C\C=C\c2ccco2)C(=O)S1,5,7,15,38*,2,86
CC(C)OC(=O)c1cccnc1SCc1cc(=O)n2ccccc2n1,4,-5,3,48*,3,90
Nc1c(C(=O)c2ccc(Br)s2)oc2ccccc12,12,7,30,39*,-2,81
COc1cccc(CN(Cc2ccco2)C(c2ccc(F)cc2)c2nnnn2C(C)(C)C)c1 (stereo not drawn),-4,7,-4,38*,-24,71
CCOC(=O)c1c(-c2ccc(C)o2)csc1NC(=O)CN1CCN(CC)CC1,7,13,17,132,-6,/
N#CCn1nnc(-c2ccc3c(c2)OCO3)n1,-2,1,-7,92,-16,/
Cc1csc(NC(=O)c2cc3c(s2)-c2ccccc2OC3)n1,3,1,43,40*,63*,91
CCOc1nc(C)ccc1-c1noc(-c2ccccn2)n1,-1,/,9,88,8,/
CCCCCOC(=O)CSc1nc2c(c(=O)[nH]c(=O)n2C)n1CCc1ccccc1,-5,/,-2,21*,-6,96
C=CCn1c(COc2cccc(C)c2)nnc1SCC(=O)NC(=O)NCc1ccco1,4,3,-9,49*,-19,137
Cc1cc(NC(=O)C2CCCCC2)nc2c1c(=O)oc1ccccc12,/,4,-6,67,0,/
CCc1cc2cc3c(cc2nc1SCC(=O)Nc1cc(C)on1)OCO3,-6,8,-23,49*,-32,93
O=C(NC1=NCCS1)c1cccs1,1,3,12,102,11,/
Cc1ccc(-c2nnn(CC(=O)Nc3ccc(S(=O)(=O)N4CCC(C)CC4)cc3)n2)cc1,-4,4,-15,24*,9,73
COc1ccc(-n2nc(C(=O)Nc3ccc4c(c3)OCO4)c3c4ccccc4n(C)c3c2=O)cc1,1,4,-8,25*,-14,81
SMILES,JNK3 blocker,Ec RNAP inh,SF1 activator,BAP1 block,RORA act,BAP1 inh conf
CCOC(=O)c1oc2ccc3c(c2c1C)C(=O)CC1(CCN(C(=O)OCC)CC1)O3,7,-3,11,35*,-4,84
CCN(CC)c1ccc2cc(-c3nc(-c4ccccc4)n[nH]3)c(=O)oc2c1,/,/,/,84,/,/
Cc1cccc2cc(C(c3nnnn3C(C)(C)C)N3CCN(C(=O)c4ccco4)CC3)c(=O)[nH]c12 (stereo not drawn),-8,15,18,49*,-14,42*
CN1CCN(Cc2ccc(OCc3ccccc3)cc2)CC1,0,4,17,98,22,/
CCOc1ccc(NC(=O)c2oc3ccccc3c2NC(=O)CC)cc1,5,6,16,112,-10,/
CCc1nc2c(cnn2-c2ccc(Cl)cc2)c(=O)n1-c1ccc(OC)cc1,2,7,-19,32*,18,89
CCn1c2ccccc2c2cc(NC(=O)CSc3nnc(C4CC4)n3Cc3ccco3)ccc21,1,5,-3,48*,4,100
COc1ccc(N2CCN(S(=O)(=O)c3ccc(Cl)c(C(F)(F)F)c3)CC2)cc1,-7,7,1,72,-5,/
COc1cccc(-c2nn(-c3ccccc3)cc2C(=O)NCC(=O)O)c1,-2,7,0,133,-19,/
Cc1cc(C)c2[nH]c(=O)c(CN(Cc3ccc4c(c3)OCO4)Cc3nnnn3C3CCCC3)cc2c1,1,7,14,40*,2,112
COCCn1nnnc1C(C(C)C)N(Cc1cccnc1)Cc1cc2cc(OC)ccc2[nH]c1=O (stereo not drawn),-6,4,-17,41*,6,114
Cc1cc(C(=O)COc2ncnc3sccc23)c(C)n1C1CC1,-3,2,11,125,34,/
Cc1ncc([N+](=O)[O-])n1CC(O)CCl (stereo not drawn),-10,3,1,69,-9,/
N#C/C=C1/NC(=O)c2ccccc2S1,-9,1,-10,107,6,/
O=C1OCCC1Sc1nnc(-c2ccc3c(c2)OCO3)n1-c1ccccc1 (stereo not drawn),-4,6,-4,112,0,/
COc1ccc(NC(=O)c2nc[nH]c2C(=O)Nc2ccccc2C)cc1,5,0,24,45*,27,156
O=C(CSc1nnc(C2CC2)n1Cc1ccccc1)c1cc2ccccc2o1,-5,4,6,46*,2,91
CN(C)c1ccc(NC(=O)CSc2nc3ccccc3c(=O)n2C2CCCCC2)cc1,0,3,-22,50*,-12,57*
CC(C)c1cc(Nc2cccc(O)c2)cc(C(C)C)c1O,-1,4,2,34*,8,82
Nc1c(C(=O)NCc2ccco2)sc2nc3c(cc12)C(=O)CCC3,3,5,31,42*,7,151
CC(C)CNC(=O)c1cc(-c2ccc(Cl)c(Cl)c2)on1,1,4,25,84,34,/
